The values below come from article PMC3583018 (Synapse (New York, N.Y.), 2010).

Where “and” joins values, the source holds several entries; their conditions need not be identical. Identical values can stand only once. Like-named read-outs stand apart in the source and are kept apart here.

The target in test [1] is T1, rat rD3 receptors (Rattus norvegicus, UniProt P19020). Kind of test: Saturation. The settings on record: rD3 in Sf9 cells, saturation binding, mean ± S.E.M n = 3.
In test [2] the test system is D3 receptors. Put plainly: Fractional receptor occupancy from saturation binding isotherm. As to conditions: monkey striatum; for receptors labeled: derived from saturation binding isotherm. The procedure, abridged: (§1)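 Calculated rather than measured: the fraction of D2 or D3 receptors occupied in monkey striatum comes from B/Bmax = L/(L+Kd). L is 4 nM for the tritiated test radioligand or 10 nM for tritiated raclopride. Kd values are from saturation binding to cloned human D2L/D3 receptors expressed in HEK cells. The test radioligand Kd values were taken from earlier work.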

The test system of test [3] is D2 receptors. Kind of test: Fractional receptor occupancy from saturation binding isotherm. The settings on record: rat striatum; for receptors labeled: derived from saturation binding isotherm. The procedure, abridged: (§2)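 Computed occupancy fractions for rat striatum D2 or D3 receptors use the mass-action isotherm B/Bmax = L/(L+Kd). L is 4 nM for the tritiated test radioligand and 10 nM for tritiated raclopride. Kd values come from saturation binding to rat D2L/D3 receptors expressed in Sf9 cell membranes. The test radioligand Kd was taken from earlier work.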

The target in test [4] is T2, human hD3 receptors (Homo sapiens, UniProt P35462). Put plainly: Saturation. As to conditions: hD3 in HEK cells, saturation binding, mean ± S.E.M n = 3.
T2 sequence (P35462 whole entry): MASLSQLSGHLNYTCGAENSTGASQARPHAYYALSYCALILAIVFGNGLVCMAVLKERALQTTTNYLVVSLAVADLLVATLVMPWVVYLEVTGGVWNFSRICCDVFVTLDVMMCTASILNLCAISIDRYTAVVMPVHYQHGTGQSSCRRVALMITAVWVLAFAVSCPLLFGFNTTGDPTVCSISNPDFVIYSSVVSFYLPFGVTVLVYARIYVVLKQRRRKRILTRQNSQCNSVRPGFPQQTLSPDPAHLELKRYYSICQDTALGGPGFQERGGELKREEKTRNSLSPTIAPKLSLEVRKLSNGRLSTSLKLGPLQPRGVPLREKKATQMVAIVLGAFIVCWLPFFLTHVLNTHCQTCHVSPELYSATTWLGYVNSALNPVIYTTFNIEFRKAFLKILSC
The test system of test [5] is D2 plus D3 receptors. Format: binding, Sprague-Dawley rat. As to conditions: rat striatum, n = 30. In short, it runs like this: (§3)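 Brains from male rhesus monkey (5 kg, 6 years) and male Sprague-Dawley rats (~500 g, 5 months) were flash frozen, and 20 μm coronal sections were cut. Sections were incubated 30 min with 4 nM tritiated test radioligand or 10 nM [3H]raclopride, ±1 μM S(−)-eticlopride for nonspecific binding. Sections were rinsed five times in ice-cold buffer, then imaged 24 h on a gaseous beta imager and calibrated against tritium standards. Reported as mean ± S.E.M (monkey n = 8, rat n = 30).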

For test [6], the system named is D2 receptors. Put plainly: Fractional receptor occupancy from saturation binding isotherm. The settings on record: monkey striatum; for receptors labeled: derived from saturation binding isotherm. The procedure, abridged: as §1
For test [7], the system named is D3 receptors. Put plainly: Fractional receptor occupancy from saturation binding isotherm. The settings on record: rat striatum; for receptors labeled: derived from saturation binding isotherm. The procedure, abridged: as §2
Test [8] concerns D2 plus D3 receptors. Type of test: binding, rhesus monkey. The settings on record: n = 8; for B2 apparent receptor binding density: 10 nM radioligand; for B1 apparent receptor binding density: 4 nM radioligand. The procedure, abridged: as §3
The target in the next test is rat rD2L receptors (Rattus norvegicus, UniProt P61169). As to conditions: rD2L in Sf9 cells, saturation binding, mean ± S.E.M n = 3; ref Xu et al. (2009); cited from earlier work.
rat rD2L receptors, sequence (P61169 whole entry): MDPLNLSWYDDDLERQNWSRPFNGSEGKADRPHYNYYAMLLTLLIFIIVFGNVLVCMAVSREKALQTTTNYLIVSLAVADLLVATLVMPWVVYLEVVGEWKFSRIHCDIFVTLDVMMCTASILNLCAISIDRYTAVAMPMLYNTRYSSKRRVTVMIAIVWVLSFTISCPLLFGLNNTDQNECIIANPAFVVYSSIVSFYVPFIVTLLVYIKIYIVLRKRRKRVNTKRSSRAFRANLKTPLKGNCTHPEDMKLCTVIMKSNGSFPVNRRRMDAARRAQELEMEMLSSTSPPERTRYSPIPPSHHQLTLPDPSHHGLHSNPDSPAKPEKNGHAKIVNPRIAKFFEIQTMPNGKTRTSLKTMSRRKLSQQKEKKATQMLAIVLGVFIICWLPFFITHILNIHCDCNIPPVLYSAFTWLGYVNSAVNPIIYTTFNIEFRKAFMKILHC
For test [9], the target named is T1, rat rD3 receptors. The settings on record: cited from earlier work.
The target in test [10] is D3 receptors (Rattus norvegicus, UniProt P19020). Kind of test: Scatchard analysis of autoradiography binding to rat brain sections. More on the design: species or system Sprague-Dawley rat.
D3 receptors (Rattus norvegicus, UniProt P19020), sequence (P19020 whole entry): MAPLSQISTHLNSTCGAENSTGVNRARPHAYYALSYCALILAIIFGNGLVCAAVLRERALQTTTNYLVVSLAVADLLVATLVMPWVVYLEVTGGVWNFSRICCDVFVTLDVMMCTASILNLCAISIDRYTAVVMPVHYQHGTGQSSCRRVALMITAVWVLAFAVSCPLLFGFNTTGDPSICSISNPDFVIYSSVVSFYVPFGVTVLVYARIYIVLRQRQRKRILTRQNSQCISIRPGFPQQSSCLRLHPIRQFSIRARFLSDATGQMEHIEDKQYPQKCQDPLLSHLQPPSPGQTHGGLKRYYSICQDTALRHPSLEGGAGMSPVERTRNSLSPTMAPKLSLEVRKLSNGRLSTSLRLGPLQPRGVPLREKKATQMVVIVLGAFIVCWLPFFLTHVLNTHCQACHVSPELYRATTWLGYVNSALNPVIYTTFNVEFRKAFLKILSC
For test [11], the target named is T2, human hD3 receptors. As to conditions: cited from earlier work.
A further test addresses human hD2L receptors (Homo sapiens, UniProt P14416). The settings on record: hD2L in HEK cells, saturation binding, mean ± S.E.M n = 3; ref Xu et al. (2009); cited from earlier work.
The mark [12] stands for this setting: 10 nM, from Eq. 2 with Kd of Table I.
Where [13] appears, read: 4 nM, from Eq. 2 with Kd of Table I.

T1 sequence (P19020 whole entry): as above
human hD2L receptors, sequence (P14416 whole entry): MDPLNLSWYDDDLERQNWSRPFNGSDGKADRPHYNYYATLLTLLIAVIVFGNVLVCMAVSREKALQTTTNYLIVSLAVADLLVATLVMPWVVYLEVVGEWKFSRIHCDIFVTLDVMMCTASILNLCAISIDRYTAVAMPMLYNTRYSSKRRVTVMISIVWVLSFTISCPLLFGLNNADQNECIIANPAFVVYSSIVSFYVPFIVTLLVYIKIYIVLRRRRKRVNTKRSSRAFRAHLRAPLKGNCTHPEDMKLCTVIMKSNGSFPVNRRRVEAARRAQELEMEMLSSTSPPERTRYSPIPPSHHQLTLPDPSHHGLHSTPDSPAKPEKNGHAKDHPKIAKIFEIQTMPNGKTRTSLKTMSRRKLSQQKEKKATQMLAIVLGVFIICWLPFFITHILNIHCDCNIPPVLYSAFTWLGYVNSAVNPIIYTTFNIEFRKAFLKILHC

One may read the Kd as the concentration at which binding is half-saturated. Take `CCN1CCC[C@H]1CNC(=O)c1c(O)c(Cl)cc(Cl)c1OC` (racemic) [[^3H]raclopride, reference compound]: the Kd at rat rD3 receptors [1] came to 17.1 ± 1.7 nM; at human hD3 receptors [4], 18 ± 1 nM. In addition, the receptors labeled in the test with D3 receptors [2] (10 nM) came to 36%; in the test on D2 receptors [3] (10 nM), 60%; in the test on D2 receptors [6] (10 nM), 86%; with D3 receptors [7] (10 nM), 37%. Moreover, the “b2, receptor occupancy fraction” value in the test on D3 receptors [2] (setting [12]) came out at 0.36; in the test on D3 receptors [7] (setting [12]), 0.37. The “a2, receptor occupancy fraction” value with D2 receptors [3] (setting [12]) was determined as 0.6; in the test on D2 receptors [6] (setting [12]), 0.86. Moreover, the “B2 apparent receptor binding density” value in the test on D2 plus D3 receptors [5] (10 nM radioligand) was 145 fmol/mg tissue and 145 ± 4 fmol/mg tissue; with D2 plus D3 receptors [8] (rhesus caudate), 318 fmol/mg tissue and 318 ± 17 fmol/mg tissue; in the test with D2 plus D3 receptors [8] (rhesus putamen) it was 345 fmol/mg tissue and 345 ± 23 fmol/mg tissue.
For `COc1ccccc1N1CCN(CCCCNC(=O)c2ccc(N(C)C)cc2)CC1` [[^3H]WC-10, 4-(dimethylamino)-N-(4-(4-(2-methoxyphenyl)piperazin-1-yl)butyl)benzamide], the Kd on rat rD2L receptors was 158 ± 8.3 nM; at rat rD3 receptors [9] (rD3 in Sf9 cells, saturation binding, mean ± S.E.M n = 3, ref Xu et al. (2009)) it was 3.9 nM and 3.94 nM; at D3 receptors [10] it was 3.4 nM; on human hD3 receptors [11] (hD3 in HEK cells, saturation binding, mean ± S.E.M n = 3, ref Xu et al. (2009)) it was 1.2 nM and 1.16 nM; at human hD2L receptors it was 76 ± 4 nM. Moreover, the receptors labeled in the test with D3 receptors [2] (4 nM) stood at 78%; in the test with D2 receptors [3] (4 nM), 2%; in the test on D2 receptors [6] (4 nM), 5%; with D3 receptors [7] (4 nM), 50%. Moreover, the “b1, receptor occupancy fraction” value with D3 receptors [2] (setting [13]) came out at 0.78; in the test on D3 receptors [7] (setting [13]), 0.5. For the same compound, the “a1, receptor occupancy fraction” value in the test on D2 receptors [3] (setting [13]) came out at 0.02; in the test on D2 receptors [6] (setting [13]), 0.05. Besides, the “D2L/D3 (Kd ratio)” value is listed as 40.1 on rat rD3 receptors [9] (rat receptors in Sf9 cells, ref Xu et al. (2009)) and 65.5 on human hD3 receptors [11] (human receptors in HEK cells, ref Xu et al. (2009)). Also, on rat rD3 receptors [9] (ref Xu et al., 2009), the “fold higher affinity to rat Sf9 rD3 than to rat Sf9 rD2L receptors” value is recorded as 40 fold. In addition, the “fold lower affinity to rat Sf9 rD3 than to human HEK D3 receptors” value on rat rD3 receptors [9] (ref Xu et al., 2009) was 3 fold. Further, the “B1 apparent receptor binding density” value was 38 fmol/mg tissue and 38 ± 2 fmol/mg tissue in the test on D2 plus D3 receptors [5] (4 nM radioligand); 125 fmol/mg tissue and 125 ± 3 fmol/mg tissue in the test on D2 plus D3 receptors [8] (rhesus anterior caudate); 141 fmol/mg tissue and 141 ± 4 fmol/mg tissue in the test with D2 plus D3 receptors [8] (rhesus putamen). In addition, on human hD3 receptors [11] (ref Xu et al., 2009), the “fold higher affinity to human HEK D3 than to HEK D2L receptors” value was 66 fold.
